Experiment [1] concerns Staphylococcus aureus. Description: Antibacterial activity against Staphylococcus aureus ATCC 6538P after 18 hrs by serial dilution method. Format: functional. In outline:
(§1)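 Agar dilution MIC. Compound stock diluted with water, then serially doubled in melted Mueller–Hinton agar to 64, 32, 16 and 8 µg/mL. Plates inoculated with 1-5 × 10^4 CFU and incubated 18 h at 37 °C. MIC is the lowest concentration giving no visible growth.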

In experiment [2] the test system is Staphylococcus epidermidis. Briefly: Antibacterial activity against Staphylococcus epidermidis ATCC 12228 after 18 hrs by serial dilution method. Format: functional. Particulars: ATCC 12228, 18 h. In outline:
as §1

Experiment [3] deals with Escherichia coli. Briefly: Antibacterial activity against Escherichia coli ATCC 8739 after 18 hrs by serial dilution method. It counts as functional. Conditions: ATCC 8739, 18 h. The method, boiled down:
as §1

For experiment [4], the system named is Klebsiella pneumoniae. Description: Antibacterial activity against Klebsiella pneumoniae ATCC 10031 after 18 hrs by serial dilution method. Format: functional. Particulars: ATCC 10031, 18 h. The method, boiled down: as §1
The subject of experiment [5] is Candida albicans. Briefly: Antifungal activity against Candida albicans PTCC 5027 after 72 hrs by agar dilution method. Format: functional.
In experiment [6] the test system is Saccharomyces cerevisiae. Briefly: Antifungal activity against Saccharomyces cerevisiae PTCC 5177 after 72 hrs by agar dilution method. It counts as functional.
Experiment [7] concerns Nannizzia gypsea. Briefly: Antifungal activity against Microsporum gypseum PTCC 5070 after […] by agar dilution method. It counts as functional. In outline:
(§2)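 Agar dilution on Sabouraud dextrose agar. Compound stocks in DMSO. Inocula about 10^5 CFU/mL from log-phase broth cultures. Plates run in triplicate at 30 °C: about 24–48 h for yeasts, about 72 h for moulds, about 168 h for dermatophytes. MIC is the lowest concentration with no visible growth on the plate.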

The subject of experiment [8] is Aspergillus niger. Description: Antifungal activity against Aspergillus niger PTCC 5012 after 72 hrs by agar dilution method. Format: functional. The method, boiled down: as §2
In general terms: Agar dilution tests growth on a series of plates holding different concentrations.

For experiment [9], the system named is Helicobacter pylori. Briefly: Antibacterial activity against metronidazole-sensitive Helicobacter pylori assessed as inhibition zone diameter at 8 ug/disk after 3-5 days by paper disk diffusion assay. It counts as functional. The method, boiled down: (§3)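 Filter-paper disk diffusion (6 mm disks), with the compound applied in 40 µL methanol and dried. Disks placed on Mueller–Hinton agar with 7% defibrinated horse blood, inoculated with 48 h H. pylori clinical-isolate suspension at 2 McFarland (10^7-10^8 CFU/mL). Incubated 3–5 days at 37 °C microaerophilically (5% O2, 15% CO2, 80% N2). Mean inhibition-zone diameter (mm) from triplicates.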
For orientation: Agar diffusion results depend on both activity and mobility in agar.

Experiment [10] has as its system Helicobacter pylori. Briefly: Antibacterial activity against metronidazole-sensitive Helicobacter pylori assessed as inhibition zone diameter at 16 ug/disk after 3-5 days by paper disk diffusion assay. Format: functional. The method, boiled down:
(§4)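 Filter paper disks (6 mm) loaded with compound in 40 μL methanol, dried, placed on Mueller–Hinton agar with 7% defibrinated horse blood pre-inoculated with H. pylori suspension (2 McFarland, 10⁷-10⁸ CFU/mL; 48 h cultures checked for coccoid forms); incubated microaerophilically (5% O2, 15% CO2, 80% N2) at 37 °C for 3–5 days; mean inhibition zone diameter (mm) of triplicates.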

The subject of experiment [11] is Helicobacter pylori. Description: Antibacterial activity against metronidazole-sensitive Helicobacter pylori assessed as inhibition zone diameter at 32 ug/disk after 3-5 days by paper disk diffusion assay. It counts as functional. In outline:
as §3

Experiment [12] concerns Helicobacter pylori. Briefly: Antibacterial activity against metronidazole-resistant Helicobacter pylori assessed as inhibition zone diameter at 8 ug/disk after 3-5 days by paper disk diffusion assay. It counts as functional. The method, boiled down:
as §4

In experiment [13] the test system is Helicobacter pylori. Briefly: Antibacterial activity against metronidazole-resistant Helicobacter pylori assessed as inhibition zone diameter at 16 ug/disk after 3-5 days by paper disk diffusion assay. Format: functional. In outline:
as §4

The subject of experiment [14] is Helicobacter pylori. Description: Antibacterial activity against metronidazole-resistant Helicobacter pylori assessed as inhibition zone diameter at 32 ug/disk after 3-5 days by paper disk diffusion assay. It counts as functional. The method, boiled down:
as §4

In experiment [15] the test system is Helicobacter pylori. Briefly: Antibacterial activity against Helicobacter pylori isolate assessed as inhibition zone diameter at 0.5 ug/disk after 3-5 days by paper disk diffusion assay. It counts as functional. In outline: as §3
Experiment [16] has as its system Helicobacter pylori. Briefly: Antibacterial activity against Helicobacter pylori isolate assessed as inhibition zone diameter at 1 ug/disk after 3-5 days by paper disk diffusion assay. Format: functional. In outline:
as §3

In experiment [17] the test system is Helicobacter pylori. Description: Antibacterial activity against Helicobacter pylori isolate assessed as inhibition zone diameter at 2 ug/disk after 3-5 days by paper disk diffusion assay. It counts as functional. The method, boiled down: as §3
The subject of experiment [18] is Helicobacter pylori. Description: Antibacterial activity against Helicobacter pylori isolate assessed as inhibition zone diameter at 4 ug/disk after 3-5 days by paper disk diffusion assay. Format: functional. In outline: as §3
The test system of experiment [19] is Helicobacter pylori. Briefly: Antibacterial activity against Helicobacter pylori isolate assessed as inhibition zone diameter at 8 ug/disk after 3-5 days by paper disk diffusion assay. Format: functional. In outline:
as §3

Experiment [20] concerns Helicobacter pylori. Briefly: Antibacterial activity against Helicobacter pylori isolate assessed as inhibition zone diameter at 16 ug/disk after 3-5 days by paper disk diffusion assay. It counts as functional. In outline:
as §3

Experiment [21] deals with Helicobacter pylori. Description: Antibacterial activity against Helicobacter pylori isolate assessed as inhibition zone diameter at 32 ug/disk after 3-5 days by paper disk diffusion assay. Format: functional. The method, boiled down: as §3
Experiment [22] in a line: Cytotoxicity against mouse NIH/3T3 cells after 72 hrs by MTT assay. Format: cell-based. Particulars: NIH3T3, 72 h. In outline:
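NIH/3T3 mouse fibroblasts in exponential phase trypsinized and seeded at 5×10^4 cells/mL, then given serially diluted compound in triplicate and incubated 72 h. MTT (5 mg/mL solution) added for 1 h, formazan dissolved in DMSO, absorbance read at 492 nm. IC50 calculated from dose-response curves versus untreated controls, as mean ± SD of triplicates.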
In general terms: Formazan colour is commonly taken as a measure of viable cells.

In brackets after ≈: the same amount, converted by molar mass.

Two molecules from ChEMBL document CHEMBL1143078, “Synthesis and anti-Helicobacter pylori activity of 5-(nitroaryl)-1,3,4-thiadiazoles with certain sulfur containing alkyl side chain” (Bioorg Med Chem Lett, 2008) can be followed below.

With `CCSCCSc1nnc(-c2ncc([N+](=O)[O-])n2C)s1`, the minimal inhibitory concentration (MIC) is above 32 µg/mL in experiment [1]; 32 µg/mL (≈ 96.5 µM) in experiment [2]; above 32 µg/mL in [3]; above 32 µg/mL in experiment [4]; above 32 µg/mL in [5]; above 32 µg/mL in experiment [6]. Moreover, the MIC in [7] and in [8] was above 32 µg/mL throughout. Also, the Activity came to 32 mm in experiment [9]; 37 mm in [10]; 48 mm in experiment [11]; 35 mm in experiment [12]; 47 mm in experiment [13]; 59 mm in experiment [14]. Besides, the Activity was 12.2 mm in [15]; 15 mm in experiment [16]; 19.5 mm in experiment [17]; 25.4 mm in experiment [18]; 31.7 mm in [19]; 36.5 mm in experiment [20]. Also, the Activity in experiment [21] stood at 42.6 mm. In addition, in experiment [22], half-maximal inhibition (IC50) was put at 61.5 µg/mL (≈ 186 µM).

Consider `CCSCCSc1nnc(-c2ccc([N+](=O)[O-])o2)s1`, for which the MIC was above 32 µg/mL in [1]; 32 µg/mL (≈ 101 µM) in [2]; above 32 µg/mL in experiment [3]; above 32 µg/mL in experiment [4]; above 32 µg/mL in experiment [5]; above 32 µg/mL in experiment [6]. Besides, the minimal inhibitory concentration (MIC) in [7] and in experiment [8] was above 32 µg/mL in each case. Moreover, the Activity in experiment [9] is 22 mm; in experiment [10] it was 31 mm; in experiment [11], 42 mm; in experiment [12], 16 mm; in experiment [13] it was 21 mm; in experiment [14], 28 mm. Moreover, the Activity is on record as 6 mm in [15]; 11.1 mm in [16]; 16.4 mm in experiment [17]; 21.5 mm in [18]; 28.3 mm in [19]; 30.7 mm in [20]. The Activity in experiment [21] amounted to 34.9 mm. Also, the half-inhibitory concentration (IC50) in experiment [22] amounted to 5 µg/mL (≈ 15.8 µM).

Usually MIC stands for the lowest concentration that inhibits growth of the organism. For orientation: IC50 means the concentration that inhibits the measured activity by half. A high value points to weaker potency in that assay.
